Experimental data taken from ChEMBL document CHEMBL1156597, “Structure-activity relationship of kahalalide F synthetic analogues” (J Med Chem, 2008).

Key:
[1] = system: DU-145; assay: Cytotoxicity against human DU145 cells after 48 hrs by SRB assay; assay type: functional, cell-based; conditions: Homo sapiens, DU-145, 48 h; for CC50: read-out: LC50 (the source's name)
How it was run: (§1)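 Cells grown in RPMI 1640 with 10% FBS and penicillin/streptomycin at 37 °C and 5% CO₂, trypsinized, then seeded at 5 × 10³/well. After 18 h drug-free attachment, samples in DMSO/EtOH/PBS (0.5:0.5:99) were added for 48 h continuous exposure. Cells were fixed with cold TCA (1 h, 4 °C) and stained with SRB (10 min). Tris-solubilized stain read at 490 nm. Triplicate wells, mean ± SD; GI₅₀ derived.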

[2] = system: LNCaP; assay: Cytotoxicity against human LNcaP cells after 48 hrs by SRB assay; assay type: functional; conditions: for CC50: read-out: LC50 (the source's name); how it was run: as §1
[3] = Cytotoxicity against human IGROV cells after 48 hrs by SRB assay; assay type: functional; conditions: for CC50: read-out: LC50 (the source's name); how it was run: as §1
[4] = Cytotoxicity against human IGROV-ET cells after 48 hrs by SRB assay; assay type: functional; conditions: for CC50: read-out: LC50 (the source's name); how it was run: as §1
[5] = system: SK-BR-3; assay: Cytotoxicity against human SKBR3 cells after 48 hrs by SRB assay; assay type: functional; conditions: SK-BR-3, 48 h; for CC50: read-out: LC50 (the source's name); how it was run: as §1
[6] = system: SK-MEL-28; assay: Cytotoxicity against human SK-MEL-28 cells after 48 hrs by SRB assay; assay type: functional, cell-based; conditions: Homo sapiens, SK-MEL-28, 48 h; for CC50: read-out: LC50 (the source's name); how it was run: as §1
[7] = system: A549; assay: Cytotoxicity against human A549 cells after 48 hrs by SRB assay; assay type: functional, cell-based; conditions: Homo sapiens, A549, 48 h; how it was run: as §1
[8] = system: K562; assay: Cytotoxicity against human K562 cells after 48 hrs by SRB assay; assay type: functional; conditions: K562, 48 h; for CC50: read-out: LC50 (the source's name); how it was run: as §1
[9] = system: PANC-1; assay: Cytotoxicity against human PANC1 cells after 48 hrs by SRB assay; assay type: functional; conditions: PANC-1, 48 h; for CC50: read-out: LC50 (the source's name); how it was run: as §1
[10] = system: HT-29; assay: Cytotoxicity against human HT29 cells after 48 hrs by SRB assay; assay type: functional, cell-based; conditions: Homo sapiens, HT-29, 48 h; for CC50: read-out: LC50 (the source's name); how it was run: as §1
[11] = system: LoVo; assay: Cytotoxicity against human LoVo cells after 48 hrs by SRB assay; assay type: functional; conditions: for CC50: read-out: LC50 (the source's name)
[12] = system: LoVo; assay: Cytotoxicity against human doxorubicin resistant LoVo cells after 48 hrs by SRB assay; assay type: functional; conditions: for CC50: read-out: LC50 (the source's name); how it was run: as §1
[13] = system: HeLa; assay: Cytotoxicity against human HeLa cells after 48 hrs by SRB assay; assay type: functional; conditions: for CC50: read-out: LC50 (the source's name); how it was run: as §1
[14] = Cytotoxicity against human HeLa-APL cells after 48 hrs by SRB assay; assay type: functional; how it was run: as §1

`C/C=C1\NC(=O)[C@H](Cc2ccccc2)NC(=O)[C@@H](C(C)C)NC(=O)[C@@H]([C@H](C)CC)NC(=O)[C@H](NC(=O)[C@H](NC(=O)[C@H](CCCN)NC(=O)[C@H]2CCCN2C(=O)[C@H](NC(=O)[C@@H](NC(=O)[C@@H](NC(=O)[C@H](NC(=O)CCCCCCCCCC)C(C)C)[C@@H](C)O)C(C)C)C(C)C)[C@H](C)CC)[C@H](C)OC(=O)[C@H](C(C)C)NC1=O` showed a GI50 [1] of 0.188 µM, a GI50 ([1]; read-out: GI50) of 0.183 µM and a CC50 [1] of 0.26 µM. For the same molecule, the GI50 [2] was 0.423 µM, the TGI [2] was 0.586 µM and the CC50 [2] was 0.72 µM. The GI50 [3] was 0.146 µM, the GI50 ([3]; read-out: GI50) was 0.218 µM and the CC50 [3] was 0.196 µM. It also gave a GI50 [4] of 0.218 µM, a GI50 ([4]; read-out: GI50) of 0.166 µM and a CC50 [4] of 0.318 µM. For the same molecule, the GI50 [5] was 0.0699 µM, the GI50 ([5]; read-out: GI50) was 0.0614 µM and the CC50 [5] was 0.0736 µM. The GI50 [6] was 0.251 µM, the GI50 ([6]; read-out: GI50) was 0.193 µM and the CC50 [6] was 0.561 µM. For the same molecule, the GI50 [7] was 0.186 µM, the LC50 [7] was 0.456 µM and the GI50 ([7]; read-out: GI50) was 0.16 µM. It also gave a CC50 [8] of 1.17 µM, a GI50 [9] of 1.63 µM and a TGI [9] of 1.54 µM. It also gave a CC50 [9] of 1.44 µM, a GI50 [10] of 0.371 µM and a TGI [10] of 0.354 µM. For the same molecule, the CC50 [10] was 0.201 µM, the GI50 [11] was 0.287 µM and the TGI [11] was 0.319 µM. It also gave a CC50 [11] of 0.352 µM, a GI50 [12] of 0.0962 µM and a TGI [12] of 0.189 µM. The CC50 [12] was 0.265 µM, the GI50 [13] was 0.139 µM and the TGI [13] was 0.129 µM. For the same molecule, the CC50 [13] was 0.12 µM, the GI50 [14] was 0.237 µM and the LC50 (concentration giving 50% net cell kill) [14] was 0.76 µM. The TGI [14] was 0.399 µM.

`C/C=C1\NC(=O)[C@H](Cc2ccccc2)NC(=O)[C@@H](C(C)C)NC(=O)[C@@H]([C@H](C)CC)NC(=O)[C@H](NC(=O)[C@H](NC(=O)[C@H](CCCN)NC(=O)[C@H]2CCCN2C(=O)[C@H](NC(=O)[C@@H](NC(=O)[C@@H](NC(=O)[C@H](NC(=O)CCCCCCC)C(C)C)[C@@H](C)O)C(C)C)C(C)C)[C@H](C)CC)[C@H](C)OC(=O)[C@H](C(C)C)NC1=O` gave a GI50 [1] of 0.666 µM, a GI50 ([1]; read-out: GI50) of 0.578 µM and a CC50 [1] of 0.758 µM. For the same molecule, the GI50 [2] was 0.779 µM, the TGI [2] was 0.837 µM and the CC50 [2] was 0.889 µM. For the same molecule, the GI50 [3] was 0.58 µM, the GI50 ([3]; read-out: GI50) was 0.684 µM and the CC50 [3] was 0.509 µM. For the same molecule, the GI50 [4] was 0.513 µM, the GI50 ([4]; read-out: GI50) was 0.529 µM and the CC50 [4] was 0.393 µM. For the same molecule, the TGI [5] was 0.359 µM, the GI50 ([5]; read-out: GI50) was 0.343 µM and the CC50 [5] was 0.374 µM. The GI50 [6] was 0.949 µM, the GI50 ([6]; read-out: GI50) was 0.933 µM and the CC50 [6] was 0.966 µM. For the same molecule, the LC50 [7] was 1.2 µM, the TGI [7] was 1.13 µM and the GI50 ([7]; read-out: GI50) was 1.05 µM. For the same molecule, the GI50 [8] was 1 µM, the TGI [8] was 1.23 µM and the CC50 [8] was 1.5 µM. It also gave a GI50 [9] of 2.83 µM, a TGI [9] of 4.21 µM and a CC50 [9] of 2.29 µM. For the same molecule, the GI50 [10] was 0.578 µM, the TGI [10] was 0.587 µM and the CC50 [10] was 0.917 µM. It also gave a GI50 [11] of 0.321 µM, a TGI [11] of 0.396 µM and a CC50 [11] of 0.443 µM. It also gave a GI50 [12] of 0.299 µM, a TGI [12] of 0.289 µM and a CC50 [12] of 0.278 µM. The GI50 [13] was 0.946 µM, the TGI [13] was 1.01 µM and the CC50 [13] was 1.08 µM. It also gave a GI50 [14] of 0.527 µM, an LC50 (concentration giving 50% net cell kill) [14] of 1.22 µM and a TGI [14] of 0.808 µM.

Work on `C/C=C1\NC(=O)[C@H](Cc2ccccc2)NC(=O)[C@@H](C(C)C)NC(=O)[C@@H]([C@H](C)CC)NC(=O)[C@H](NC(=O)[C@H](NC(=O)[C@H](CCCN)NC(=O)[C@H]2CCCN2C(=O)[C@H](NC(=O)[C@@H](NC(=O)[C@@H](NC(=O)[C@H](NC(=O)C(F)(F)C(F)(F)C(F)(F)C(F)(F)C(F)(F)C(F)(F)F)C(C)C)[C@@H](C)O)C(C)C)C(C)C)[C@H](C)CC)[C@H](C)OC(=O)[C@H](C(C)C)NC1=O` yielded a GI50 [1] of 0.614 µM, a GI50 ([1]; read-out: GI50) of 0.534 µM and a CC50 [1] of 0.708 µM. The GI50 [2] was 0.758 µM, the TGI [2] was 0.757 µM and the CC50 [2] was 0.753 µM. For the same molecule, the GI50 [3] was 0.584 µM, the GI50 ([3]; read-out: GI50) was 0.854 µM and the CC50 [3] was 0.459 µM. The GI50 [4] was 0.814 µM, the GI50 ([4]; read-out: GI50) was 0.697 µM and the CC50 [4] was 1.04 µM. The TGI [5] was 0.453 µM, the GI50 ([5]; read-out: GI50) was 0.291 µM and the CC50 [5] was 0.578 µM. For the same molecule, the GI50 [6] was 0.765 µM, the GI50 ([6]; read-out: GI50) was 0.734 µM and the CC50 [6] was 0.794 µM. The GI50 [7] was 0.745 µM, the LC50 [7] was 0.865 µM and the GI50 ([7]; read-out: GI50) was 0.636 µM. The GI50 [8] was 0.83 µM, the TGI [8] was 1.01 µM and the CC50 [8] was 1.22 µM. The GI50 [9] was 2.32 µM, the TGI [9] was 3.46 µM and the CC50 [9] was 2 µM. For the same molecule, the GI50 [10] was 0.513 µM, the TGI [10] was 0.52 µM and the CC50 [10] was 0.563 µM. For the same molecule, the GI50 [11] was 1.16 µM, the TGI [11] was 1.18 µM and the CC50 [11] was 0.798 µM. The GI50 [12] was 0.286 µM, the TGI [12] was 0.289 µM and the CC50 [12] was 0.29 µM. For the same molecule, the GI50 [13] was 0.961 µM, the TGI [13] was 0.947 µM and the CC50 [13] was 0.931 µM. The GI50 [14] was 0.596 µM, the LC50 (concentration giving 50% net cell kill) [14] was 1.2 µM and the TGI [14] was 0.888 µM.
